By Ki is commonly meant a dissociation constant, usually derived from enzyme kinetics or from competition with a known ligand. Lower therefore signals a stronger hold on the target.

This note sets out measurements from ChEMBL document CHEMBL3272161, “Synthesis of prostaglandin synthetase substrate analogues. 2. (8Z,11Z,14Z)-15-Methyl-8,11,14-eicosatrienoic acid” (J Med Chem, 1977).

For assay [1], the species on record is Ovis aries. The experiment in a line: Activity at cyclooxygenase in sheep seminal vesicles assessed as oxygen consumption in presence of hematin. In outline: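 Cyclooxygenase purified from seminal vesicles was supplemented with 0.5 uM hematin. Fatty acid came from a 9 mM heptane stock, dried under N2 just before use and resuspended in 0.1 M Tris-Cl pH 8.5 with 0.67 mM phenol. O2 uptake was read by oxygen electrode in 3-mL chambers. Arachidonic acid was run alongside as control substrate.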

A short description of assay [2]: Competitive inhibition of cyclooxygenase-mediated cyclooxygenation of arachidonic acid in sheep seminal vesicles by Dixon plot analysis. Further details: species or system Ovis aries. In outline:
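Seminal vesicle cyclooxygenase was used with 0.5 uM hematin in 0.1 M Tris-Cl pH 8.5 containing 0.67 mM phenol. Activity was followed as O2 consumption by oxygen electrode in 3-mL chambers, with arachidonic acid as substrate. Ki was derived by Dixon graphical method from eight assays.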

The species named for assay [3] is Ovis aries. The assay is described as follows: Irreversible inactivation of cyclooxygenase-mediated cyclooxygenation of arachidonic acid in sheep seminal vesicles up to 12 mins. In outline: (§1)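 Cyclooxygenase O2-electrode assay was run with 0.5 uM hematin in Tris-Cl pH 8.5 with 0.67 mM phenol. Inhibitor was preincubated with enzyme for progressively longer periods, up to 12 min. Degree of inhibition was compared across preincubation times to test for irreversible inactivation.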

Assay [4] relates to Platelet. The assay is described as follows: Antiplatelet activity against human platelet rich plasma assessed as inhibition of ADP-induced platelet aggregation up to 5 mM incubated for 2 mins prior to ADP-challenge. Format: functional. In outline:
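PRP came from citrated venous blood of aspirin-free human volunteers (200g, 20 min, RT), at 4-6 x 10^8 platelets/mL, with PPP as blank. Compound sodium salts, 50 mM in 0.1 M Na2CO3, were added as 0.01-0.05 mL to 0.5 mL of stirred PRP at 37 °C, 2 min before ADP. Aggregation was induced by 0.01 mL of 1 mM ADP and followed 2-3 min by aggregometer.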

Assay [5] is filed under the species Ovis aries. The experiment in a line: Reversible inhibition of cyclooxygenase in sheep seminal vesicles. In a few lines:
as §1

Assay [6] has as its target seed linoleate 13S-lipoxygenase-1 (Glycine max) (UniProt P08170). The assay is described as follows: Activity at soybean lipoxygenase assessed as oxygen consumption.
For assay [7], the species on record is Homo sapiens. The assay is described as follows: Activity at prostaglandin synthetase in ADP-induced human platelet rich plasma assessed as malondialdehyde formation up to 5 mM by spectrophotometric analysis. In outline: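 After ADP aggregation, PRP (compound salts added 2 min pre-ADP) was held a further 27 min at 37 °C unstirred. Samples were quenched in 20% trichloroacetic acid/0.6 M HCl and centrifuged. Supernatant was heated 15 min in boiling water with 0.12 M thiobarbiturate (Tris, pH 7.0), then read at A533. MDA = PRP minus PPP signal; recovery was 75-80%.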

Structures are written as SMILES. Calls of active or inactive are those of the source. The rule behind the calls is not given here.

`CCCCC/C=C\C/C=C\C/C=C\C/C=C\CCCC(=O)O`: the result in assay [1] was Active.

As to `CCCCC/C(C)=C\C/C=C\C/C=C\CCCCCCC(=O)O`, affinity in assay [2] was put at a Ki of 2000 nM. Further, the outcome in assay [3], in assay [7] and in assay [1] was inactive. For the same compound, the inhibition entry in assay [4] and in assay [5] was “Active” in each case. In addition, the result in assay [6] was Active.

As to `CCCCC/C=C\C/C=C\C/C=C\CCCCCCC(=O)O`, the inhibition entry in assay [4] was “Active”. Also, in assay [7], the outcome was Active.
